# Compound activity from PubChem BioAssay.
# Only a selection was taken, and hits are over-represented in it overall.
# ABCG2 block: human ABCG2 inhibition, ABCB1 as counter-screen; inhibition, % at 6.6 µM; IgMXP3 cells, JC-1 efflux, flow cytometry; Q9UNQ0; 190,000 tested, 0.1% active;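 active means inhibition above 80%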;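 further: 0% = DMSO and 100% = nicardipine control wells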
#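 Test system: IgMXP3 (ABCG2) plus far-red-tagged CCRF-Adr (ABCB1) cells / Amount: 3 million cells/mL in well / Reagent: JC-1 transporter substrate / Timing: 10 min compound exposure, 25 °C / Signal: flow cytometry, 530 nm JC-1 signal / Read-out: percent efflux inhibition, scaled nicardipine 100% to DMSO 0% / Benchmarks: nicardipine as high control, DMSO as low control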
# ROMK primary: modulators of human ROMK potassium channel; Tet-inducible ROMK, thallium flux fluorescence; actives lie on both sides; B-score at 10 µM; 130,000 tested, 2% active; AID 1918;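 active means signal ratio slope over the read window, or its plate-corrected B-score, at least 3 SD from the plate mean, either direction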;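 further: B-score of the F/F0 ratio slope over 7 to 12 s after thallium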
# zfTRPN1 agonist: zebrafish TRPN1 (NompC) channel agonism | HEK293 zebrafish TRPN1-YFP, Fluo-8 calcium fluorescence; 100% = response to 87 µM carbachol | activation, % at 3 µM | 220,000 tested, 0.18% active | AID 1424;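 active means activation above its plate's cutoff, the mean activation of test wells on that plate plus 3 SD, cut at about 19% in these data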;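 further: 0% = DMSO alone and 100% = 87 µM carbachol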
#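 Material: zebrafish TRPN1-YFP in HEK293 cells. Doses: one dose of 3 µM, 0.3% DMSO. Incubation: dye 1 h 37 °C plus 30 min RT. Measured by: intracellular calcium fluorescence with Fluo-8.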
# TRPML3 agonist: activates the human TRPML3 channel. 220,000 tested, 0.29% active. HEK293 TRPML3-YFP, Fluo-8 calcium fluorescence; 100% = the carbachol control signal. Q8TDD5. AID 1448. activation, % at 3 µM;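 active means activation above its plate's cutoff, the mean activation of the plate's test wells plus 3 SD, cut at about 12% in these data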;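 further: 0% = DMSO only wells and 100% = carbachol wells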
#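 Test system: HEK293 cells stably carrying human TRPML3-YFP; Doses: single dose, 3 µM final nominal compound, 0.3% DMSO final; Schedule: dye loading 1 h 37 °C then 30 min ambient, 125 s read; Technique: Fluo-8 calcium fluorescence; Benchmarks: high control carbachol 87 µM, low control DMSO.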
# Calb biofilm kill: mixture kills Candida albicans biofilm cells. inhibition, % at 7.6 µM. C. albicans biofilm persisters + clotrimazole, fluorescence viability; primary screen in compound mixtures of four per well. AID 1242. 120,000 tested, 0.02% active;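 active means inhibition above 30.3% in the primary screen of four-compound pools, then above 30% when the compound was retested; inconclusive means passed the primary limit but could not be retested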;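 further: compounds exposed to preformed 24 h biofilms for 48 h; 0% = untreated biofilm control and 100% = clotrimazole plus chlorhexidine kill blank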
#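 Probe or stimulus – Clotrimazole 50 µg/mL co-treatment · System – C. albicans biofilms · Schedule – 24 h biofilm formation, then 48 h compound exposure, 37 °C · Evaluation – percent inhibition of biofilm viability · Technique – 2-h Alamar Blue fluorescence, 535/590 nm excitation/emission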
# ABCB1 block: blocks JC-1 efflux by human ABCB1 transporter | CCRF-Adr cells, flow cytometry | AID 1326 | P08183 | 190,000 tested, 0.067% active | inhibition, % at 6.6 µM; in the data active means inhibition above about 40%;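 further: 0% = vehicle and 100% = reference inhibitor; higher value means more JC-1 retained so stronger ABCB1 efflux block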
# ROMK retest: confirmation of human ROMK potassium channel modulators; shares compounds with ROMK primary; normalized thallium flux (F/F0 slope) at 10 µM; ROMK thallium flux, fluorescence ratio; stronger effect = lower value; 3,000 tested, 54% active;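 active means Flux at 10 µM at least 3 SD below or above vehicle control mean in one or both replicates; inconclusive means no clear call, values can overlap the other calls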
# Numbers without * were called inactive; ? = inconclusive; . = no result shown.
SMILES,ABCG2 block,ROMK primary,zfTRPN1 agonist,TRPML3 agonist,Calb biofilm kill,ABCB1 block,ROMK retest
CCOc1ccc(NC(=O)C2CC=CCC2C(=O)O)cc1 (centres undefined),8,.,0,0,.,1,0.084
CN(c1ccccc1)c1cc(=O)[nH]c(=O)[nH]1,1,0.03,0,0,9,0,.
COc1ccc(N/C(N)=N/c2nc(CSc3nnc(C)s3)cc(=O)[nH]2)cc1,3,3.9*,0,1,14,0,0.079
CCOC(=O)COc1cccc2c(=O)n(CC(=O)NCc3ccc(F)cc3)ccc12,.,3.1*,2,1,27,.,0.092
O=c1[nH]c(=O)n(Cc2ccco2)c2c1C(C(F)(F)F)(C(F)(F)F)N=C(CCC1CCCCC1)N2,2,.,-1,-1,.,1,.
CC(c1ccco1)N(C(=O)c1ccccc1NS(=O)(=O)c1ccc(Cl)c([N+](=O)[O-])c1)c1ccccn1 (centres undefined),-2,.,9,4,12,0,0.062*
CC1CCN(S(=O)(=O)c2cn(CC(=O)N3CC(C)CC(C)C3)c(=O)c3ccccc23)CC1 (centres undefined),14,-0.055,1,-1,23,5,.
Cc1ccccc1C(=O)NNC(=S)NC(=O)COc1ccccc1,-1,1.8,0,0,.,-1,.
c1ccc2c(c1)CCN(C1=Nc3cccc4cccc1c34)C2,5,-2*,1,1,8,0,0.054*
O=C(O)CCCN1C(=O)/C(=C/c2ccncc2)SC1=S,.,-2.1,1,1,22,.,.
Cc1cc(C(=O)N2CCCC(C(=O)c3cc(F)ccc3F)C2)c(C)o1 (centres undefined),3,.,-1,0,-2,1,.
Cc1ccc(NC(=O)C2CCN(S(C)(=O)=O)CC2)cc1C,28,1.6*,1,0,.,2,0.077
COC(=O)N/N=C\c1ccc(-c2cc(Cl)c(Cl)cc2Cl)o1,2,-0.99,0,1,5,0,.
c1ccc2nc3c(cc2c1)CCCCC3,.,.,1,0,17,.,0.074
C/C(=N\NC(=O)Cn1cc([N+](=O)[O-])cn1)c1ccc(O)cc1,.,-0.015,3,1,6,.,.
CC(C)N1CCC(N2CCN(Cc3ccc(-c4ccccc4Cl)o3)CC2CCO)CC1 (centres undefined),4,.,-2,0,5,1,.
CN(c1ccccc1)S(=O)(=O)c1cccc(NC(=O)c2ccc3ncsc3c2)c1,.,.,5,1,10,.,0.067*
CC(=O)Cc1nsc(NC(=O)c2ccc(-c3cccc(Cl)c3)o2)n1,-1,4.3*,2,1,12,0,0.082
O=C(O)c1cccnc1SC1CC(=O)N(c2ccccc2)C1=O (centres undefined),.,1.1,2,1,21,.,.
O=C(COc1cc(Cl)c(Cl)cc1Cl)N1CCN(c2ccccn2)CC1,3,-3*,0,0,10,0,0.066*
O=C1CC(N2CCN(c3ccc(O)cc3)CC2)C(=O)N1Cc1cccs1 (centres undefined),0,.,1,1,.,1,.
Cc1ccccc1Cn1nc(C)c(NC(=O)/C=C/c2cnn(C)c2)c1C,2,3.2*,0,0,-15,1,0.085
CCCCCCNC(=O)N[C@H](C(=O)NCCC[C@H]1CN2C(=NC[C@H]2C)N1CCC(c1ccccc1)c1ccccc1)C(C)O (some centres undefined),.,.,.,.,16,.,0.061*
CC(Nc1nc(N2CCNCC2)nc2ccccc12)c1ccccc1 (centres undefined),-1,-2.8,0,0,6,-1,.
COC(=O)c1cccnc1NC(=S)NNC(=O)c1ccccc1,0,2.2*,1,2,.,0,0.074
SMILES,ABCG2 block,ROMK primary,zfTRPN1 agonist,TRPML3 agonist,Calb biofilm kill,ABCB1 block,ROMK retest
CC(C)C[C@@H](CSc1ccc(Br)cc1)N1CCN(C)CCC1=O,.,.,.,.,16,.,0.075
COC(=O)c1c(NC(=O)CSc2nnc(-c3ccco3)n2Cc2ccccc2)sc(C)c1C,4,-3.1*,-2,0,.,2,0.065*
COc1cc(/C=C(\C#N)C(=O)c2c[nH]c3ccccc23)cc(OC)c1O,11,-5.6*,11,3,9,1,0.041*
O=C(O)c1ccc(/C=N/NC(=O)c2cc(-c3ccc4c5c(cccc35)CC4)n[nH]2)cc1,-16,.,-1,1,4,-6,.
COCCNC(=O)CSc1cc(=O)n(C)c2cc(Cl)ccc12,5,-9.8*,0,1,2,1,0.084
C=Cc1ccc2c(c1)N(C)C(=C)S2,-2,0.89,-1,0,16,0,.
N#Cc1sc2nc(-c3ccccc3)cc(C(F)(F)F)c2c1N,1,-4.4*,1,1,9,0,0.063*
COc1ccc(-n2cc(-c3ccccc3)c3c(NN4CCOCC4)ncnc32)cc1,4,-2.3,2,0,11,1,.
O=C(NCCc1c[nH]c2ccccc12)/C(=C\c1cccnc1)NC(=O)c1ccccc1F,.,.,0,1,24,.,.
CCOC(=O)C1=NNC2C(=O)N(Cc3ccccc3)C(=O)C12 (centres undefined),.,1.2,2,0,7,.,.
CC(=O)N1CSCC1C(=O)NNS(=O)(=O)c1cccc(C(F)(F)F)c1 (centres undefined),.,.,0,1,5,.,.
Cc1ccc(NC(=S)NNC(=O)c2ccccc2O)c(C)c1,8,2.9*,11,9,11,-1,0.064*
O=C(NC1CC1)C1=C[C@@H](C2CCCCC2)C[C@@H](OCCCCO)O1,10,.,1,0,21,1,.
CC(C)(C)NS(=O)(=O)c1ccc(/C=C/C(=O)O)cc1,0,.,-1,1,7,1,.
Cc1ccc(NC(=O)NCC2CCN(Cc3cccc(Cl)c3)CC2)c(Cl)c1,3,-1.3,0,1,16,0,.
O=[N+]([O-])c1ccc(N2CCN(C(=S)c3cccc([N+](=O)[O-])c3)CC2)cc1,.,-3.1*,1,4,23,.,0.065*
COc1ccccc1N(CC(=O)N(CC(C)C)CC(C)C)S(=O)(=O)c1cccs1,6,-4.1*,-2,0,10,2,0.067*
COc1cccc(N2C(=O)C3ON(c4ccccc4)C(c4cccs4)C3C2=O)c1 (centres undefined),1,.,0,1,.,0,.
CCOc1ccc(N(CC(=O)N2CCN(c3ccccc3)CC2)S(=O)(=O)c2c(C)noc2C)cc1,3,.,0,0,.,1,0.073
